Measurements as given in ChEMBL document CHEMBL4706770, “SD-91 as A Potent and Selective STAT3 Degrader Capable of Achieving Complete and Long-Lasting Tumor Regression” (ACS Med Chem Lett, 2021).
Calls of active or inactive are those of the source. No cut-off for these calls is given here.

Legend:
[1] = Drug uptake in SCID mouse xenografted with human MOLM16 cells assessed as (2-(((5S,8S,10aR)-8-(((S)-5-amino-1-(benzhydrylamino)-1,5-dioxopentan-2-yl)carbamoyl)-3-(8-(2-(2,6-dioxopiperidin-3-yl)-1-oxoisoindolin-4-yl)oct-7-yno yl)-6-oxodecahydropyrrolo[1,2-a][1,5]diazocin-5-yl)carbamoyl)-1H-indole-5-carbonyl)phosphonic acid level in plasma at 50 mg/kg, iv measured after 1 hrs by LC-MS/MS; assay type: ADME, organism-based; conditions: in vivo
Outline: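 SCID mice bearing MOLM-16 xenografts given a single iv dose of 50 mg/kg. Concentrations of parent and hydrolysis product measured in plasma (ng/mL) and tumor tissue (ng/g) at 1, 6 and 24 h.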

[2] = target: Protein cereblon/Signal transducer and activator of transcription 1-alpha/beta (Homo sapiens) (UniProt P42224+Q96SW2); assay: Protac activity at CRBN/STAT1 in human MOLM16 cells assessed as STAT1 degradation at 0.25 to 100 uM incubated for 4 hrs by Western blot analysis; assay type: cell-based; conditions: dose 0.25-100 µM
Outline: (§1)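 Cells treated 4 h with compounds across 25 nM to 100 μM; STAT proteins detected by Western blot with GAPDH as loading control; STAT3 DC50 estimated by densitometry of STAT3 relative to GAPDH. Applies to MOLM-16 for all STATs, and to SU-DHL-1 and SUP-M2 for STAT3.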

[3] = target: Protein cereblon/Signal transducer and activator of transcription 2 (Homo sapiens) (UniProt Q96SW2+P52630); assay: Protac activity at CRBN/STAT2 in human MOLM16 cells assessed as STAT2 degradation at 0.25 to 100 uM incubated for 4 hrs by Western blot analysis; assay type: cell-based; conditions: dose 0.25-100 µM; outline: as §1
[4] = target: Protein cereblon/Signal transducer and activator of transcription 3 (Homo sapiens, UniProt P40763+Q96SW2); assay: In vivo protac activity at CRBN/STAT3 degradation in SCID mouse xenografted with human MOLM16 cells assessed as reduction in STAT3 in tumor tissue at 50 mg/kg, iv measured after 24 hrs by immunoblotting analysis; assay type: functional, organism-based
Outline: (§2)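 SCID mice bearing MOLM-16 tumors given a single iv dose of 50 mg/kg or dosing vehicle. Tumor lysates immunoblotted for STAT3, STAT1 and STAT6 at time points from 1 h to at least 24 h.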

[5] = target: Protein cereblon/Signal transducer and activator of transcription 4 (Homo sapiens) (UniProt Q96SW2+Q14765); assay: Protac activity at CRBN/STAT4 in human MOLM16 cells assessed as STAT4 degradation at 0.25 to 100 uM incubated for 4 hrs by Western blot analysis; assay type: cell-based; conditions: dose 0.25-100 µM; outline: as §1
[6] = Drug metabolism buffer pH 8 assessed as conversion to 5-amino-4-(4-(8-((5S,8S,10aR)-8-((S)-5-amino-1-(benzhydrylamino)-1,5-dioxopentan-2-ylcarbamoyl)-6-oxo-5-(5-(phosphonocarbonyl)-1H-indole-2-carboxamido)octahydropyrrolo[1,2-a][1,5]diazocin-3(4H)-yl)-8-oxooct-1-ynyl)-1-oxoisoindolin-2-yl)-5-oxopentanoic acid measured upto 100 hrs by LC/MS/MS analysis; conditions: time hrs <=100
Outline: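 Parent compound incubated in buffer at pH 4 or pH 8, at room temperature or 37 °C. Percentages of the parent, the hydrolysis product and the glutarimide ring-opened product followed over time, up to 96 h.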

[7] = Antitumor activity against human MOLM16 cells xenografted in SCID mouse assessed as tumor growth at 25 mg/kg, iv administered weekly measured after 2 weeks relative to control; assay type: functional
Outline: (§3)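 SCID mice bearing MOLM-16 xenografts given compound iv once weekly at 25 or 50 mg/kg. Tumor volume and body weight measured every 2 days. Growth inhibition expressed against vehicle-treated controls.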

[8] = target: T1, Signal transducer and activator of transcription 4 (Homo sapiens, UniProt Q14765); assay: Binding affinity to human recombinant STAT4 assessed as dissociation constant incubated for 15 mins by biolayer interferometry
T1 sequence (Q14765 whole entry): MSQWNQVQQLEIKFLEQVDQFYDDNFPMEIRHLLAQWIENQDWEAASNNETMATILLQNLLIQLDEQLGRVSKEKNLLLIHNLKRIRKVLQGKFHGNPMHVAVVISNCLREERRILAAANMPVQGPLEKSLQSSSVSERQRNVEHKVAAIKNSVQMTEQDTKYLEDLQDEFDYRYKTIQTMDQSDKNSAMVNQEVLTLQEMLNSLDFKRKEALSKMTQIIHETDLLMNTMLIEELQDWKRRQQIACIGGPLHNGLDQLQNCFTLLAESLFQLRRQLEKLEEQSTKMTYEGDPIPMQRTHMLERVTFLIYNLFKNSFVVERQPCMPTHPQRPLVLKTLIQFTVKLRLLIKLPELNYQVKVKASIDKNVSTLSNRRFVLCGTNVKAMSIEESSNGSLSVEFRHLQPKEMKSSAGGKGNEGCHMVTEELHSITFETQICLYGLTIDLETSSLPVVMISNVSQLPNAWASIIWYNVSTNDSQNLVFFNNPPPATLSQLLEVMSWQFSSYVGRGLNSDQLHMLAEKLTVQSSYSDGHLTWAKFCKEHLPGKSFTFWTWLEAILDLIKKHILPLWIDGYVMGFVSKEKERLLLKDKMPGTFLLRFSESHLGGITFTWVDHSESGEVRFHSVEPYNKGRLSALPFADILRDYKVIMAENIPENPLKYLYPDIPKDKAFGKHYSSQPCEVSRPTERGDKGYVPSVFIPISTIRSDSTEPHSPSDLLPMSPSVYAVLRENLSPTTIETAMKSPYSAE
Outline: (§4)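 Biolayer interferometry with recombinant human STAT1, STAT2, STAT3, STAT4, STAT5A, STAT5B or STAT6 proteins containing their SH2 domain. Compound run in 2× serial dilutions from 200 nM. Kd taken from steady-state fitting of equilibrium responses against concentration using a 1:1 binding model.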

[9] = tested on: Mus musculus; assay: In vivo induction of STAT3 degradation in SCID mouse xenografted with human MOLM16 cells assessed as reduction in total STAT3 level in tumor tissue at 50 mg/kg, iv measured after 24 hrs by immunoblotting analysis; assay type: functional, organism-based
Outline: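 SCID mice bearing MOLM-16 or SU-DHL-1 xenografts given a single iv dose of 50 mg/kg or dosing vehicle. Tumor lysates immunoblotted for p-STAT3 Y705 and total STAT3 at time points up to 48 h (MOLM-16) and 24 h (SU-DHL-1).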

[10] = target: Signal transducer and activator of transcription 3 (Homo sapiens, UniProt P40763); assay: Binding affinity to human recombinant STAT3 assessed as dissociation constant incubated for 15 mins by biolayer interferometry; outline: as §4
[11] = Antitumor activity against human MOLM16 cells xenografted in SCID mouse assessed as tumor regression at 50 mg/kg, iv administered weekly measured after 2 weeks; assay type: functional; outline: as §3
[12] = Toxicity in SCID mouse xenografted with human MOLM16 cells assessed as toxic effects at 25 to 50 mg/kg, iv for 65 days; assay type: organism-based; conditions: in vivo, 1560 h, dose 25-50 mg/kg, time 65 day
Outline: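 SCID mice bearing MOLM-16 xenografts dosed intravenously at 25 or 50 mg/kg on a weekly schedule; vehicle 10% PEG400/90% PBS; body weight and tumor volume measured every 2 days; signs of toxicity monitored during and after treatment.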

[13] = tested on: Mus musculus; assay: In vivo induction of STAT1 degradation in SCID mouse xenografted with human MOLM16 cells assessed as reduction in STAT1 in tumor tissue at 50 mg/kg, iv measured after 24 hrs by immunoblotting analysis; assay type: functional, organism-based; outline: as §2

Chain of Signal transducer and activator of transcription 3 (P40763 whole entry): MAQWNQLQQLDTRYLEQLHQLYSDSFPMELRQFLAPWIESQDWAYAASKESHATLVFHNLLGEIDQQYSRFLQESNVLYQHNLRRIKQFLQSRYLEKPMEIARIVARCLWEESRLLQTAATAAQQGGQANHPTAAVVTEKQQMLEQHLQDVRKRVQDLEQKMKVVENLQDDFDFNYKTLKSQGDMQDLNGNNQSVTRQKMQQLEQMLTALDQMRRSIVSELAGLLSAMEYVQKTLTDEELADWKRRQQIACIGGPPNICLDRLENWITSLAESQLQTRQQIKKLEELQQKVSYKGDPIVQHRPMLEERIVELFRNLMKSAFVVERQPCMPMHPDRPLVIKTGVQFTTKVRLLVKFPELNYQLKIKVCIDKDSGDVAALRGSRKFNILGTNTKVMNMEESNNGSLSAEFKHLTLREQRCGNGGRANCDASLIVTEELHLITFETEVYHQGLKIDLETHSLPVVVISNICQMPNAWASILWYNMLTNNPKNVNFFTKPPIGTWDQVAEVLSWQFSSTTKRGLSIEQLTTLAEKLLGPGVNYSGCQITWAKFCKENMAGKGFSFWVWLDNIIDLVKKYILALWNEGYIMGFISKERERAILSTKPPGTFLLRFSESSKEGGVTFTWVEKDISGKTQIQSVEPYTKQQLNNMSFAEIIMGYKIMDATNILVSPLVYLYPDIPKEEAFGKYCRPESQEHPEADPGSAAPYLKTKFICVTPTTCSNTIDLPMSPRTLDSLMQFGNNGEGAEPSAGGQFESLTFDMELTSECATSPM
Chain of Protein cereblon/Signal transducer and activator of transcription 4 (Homo sapiens) (Q96SW2 whole entry, looked up, one chain of several): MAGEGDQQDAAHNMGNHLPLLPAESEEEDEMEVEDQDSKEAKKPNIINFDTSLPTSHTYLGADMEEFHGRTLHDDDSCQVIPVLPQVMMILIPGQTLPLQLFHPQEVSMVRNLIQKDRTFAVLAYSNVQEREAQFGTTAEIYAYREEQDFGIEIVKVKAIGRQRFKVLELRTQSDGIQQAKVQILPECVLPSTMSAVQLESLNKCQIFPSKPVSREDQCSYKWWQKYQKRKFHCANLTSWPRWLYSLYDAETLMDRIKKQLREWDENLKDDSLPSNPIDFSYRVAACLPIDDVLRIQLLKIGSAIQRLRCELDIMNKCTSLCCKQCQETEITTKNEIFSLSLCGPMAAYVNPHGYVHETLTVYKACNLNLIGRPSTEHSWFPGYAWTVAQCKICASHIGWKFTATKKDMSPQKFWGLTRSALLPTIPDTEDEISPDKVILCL
Chain of Protein cereblon/Signal transducer and activator of transcription 3 (P40763 2-770 limits assumed): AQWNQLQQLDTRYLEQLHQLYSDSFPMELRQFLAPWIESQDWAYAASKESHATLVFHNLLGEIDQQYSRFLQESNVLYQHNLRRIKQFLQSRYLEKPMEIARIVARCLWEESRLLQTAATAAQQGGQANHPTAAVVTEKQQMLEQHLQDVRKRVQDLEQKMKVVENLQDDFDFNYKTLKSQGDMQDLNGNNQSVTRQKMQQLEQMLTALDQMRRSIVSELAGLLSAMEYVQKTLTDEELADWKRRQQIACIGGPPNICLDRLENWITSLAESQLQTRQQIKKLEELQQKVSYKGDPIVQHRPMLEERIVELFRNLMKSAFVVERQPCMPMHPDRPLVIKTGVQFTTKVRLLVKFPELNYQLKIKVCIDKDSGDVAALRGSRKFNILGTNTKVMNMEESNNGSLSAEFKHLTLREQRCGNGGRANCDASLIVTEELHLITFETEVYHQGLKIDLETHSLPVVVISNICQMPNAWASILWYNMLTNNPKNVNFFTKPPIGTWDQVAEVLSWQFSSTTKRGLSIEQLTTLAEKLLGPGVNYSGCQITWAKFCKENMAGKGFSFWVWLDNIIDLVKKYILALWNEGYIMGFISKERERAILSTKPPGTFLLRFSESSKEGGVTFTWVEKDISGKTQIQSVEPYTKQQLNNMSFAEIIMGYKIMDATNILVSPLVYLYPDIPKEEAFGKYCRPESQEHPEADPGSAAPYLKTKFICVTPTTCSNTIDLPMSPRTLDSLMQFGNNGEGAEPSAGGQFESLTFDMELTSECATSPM
Chain of Protein cereblon/Signal transducer and activator of transcription 3 (Q96SW2 whole entry partner): as the sequence (Q96SW2 whole entry, looked up, one chain of several) above
Chain of Protein cereblon/Signal transducer and activator of transcription 2 (Homo sapiens) (P52630 whole entry, looked up): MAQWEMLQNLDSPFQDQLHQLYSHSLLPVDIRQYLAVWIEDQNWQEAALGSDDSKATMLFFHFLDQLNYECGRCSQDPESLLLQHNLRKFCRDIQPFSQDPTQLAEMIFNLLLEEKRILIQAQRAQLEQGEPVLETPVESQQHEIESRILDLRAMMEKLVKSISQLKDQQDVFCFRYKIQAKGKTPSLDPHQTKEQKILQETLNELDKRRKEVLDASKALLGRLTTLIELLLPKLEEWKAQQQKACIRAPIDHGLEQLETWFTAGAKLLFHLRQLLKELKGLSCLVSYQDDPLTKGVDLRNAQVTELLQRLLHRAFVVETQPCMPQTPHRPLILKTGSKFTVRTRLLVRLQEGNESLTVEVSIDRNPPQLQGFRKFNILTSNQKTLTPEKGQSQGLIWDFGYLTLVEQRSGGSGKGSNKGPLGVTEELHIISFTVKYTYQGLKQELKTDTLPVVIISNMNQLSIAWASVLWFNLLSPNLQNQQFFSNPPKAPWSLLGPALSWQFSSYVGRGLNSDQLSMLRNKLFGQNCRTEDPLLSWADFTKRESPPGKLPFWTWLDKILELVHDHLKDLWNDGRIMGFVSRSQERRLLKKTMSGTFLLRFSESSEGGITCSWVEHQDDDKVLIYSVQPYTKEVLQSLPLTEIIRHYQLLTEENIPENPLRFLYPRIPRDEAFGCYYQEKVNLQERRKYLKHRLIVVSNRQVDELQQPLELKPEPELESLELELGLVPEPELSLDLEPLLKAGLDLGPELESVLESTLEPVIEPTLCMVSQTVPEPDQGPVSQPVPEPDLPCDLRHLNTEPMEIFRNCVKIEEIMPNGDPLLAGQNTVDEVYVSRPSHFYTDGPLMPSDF
Chain of Protein cereblon/Signal transducer and activator of transcription 2 (Homo sapiens) (Q96SW2 whole entry, looked up): as the sequence (Q96SW2 whole entry, looked up, one chain of several) above

| SMILES | Drug uptake [1] [ng/mL] | Activity [2] | Activity [3] | Activity [4] | Activity [5] | Drug metabolism [6] | Activity [7] [%] | Kd [8] [µM] | Activity [9] | Kd [10] [µM] | Activity [11] [%] | Activity [12] | Activity [13] |
| --- | --- | --- | --- | --- | --- | --- | --- | --- | --- | --- | --- | --- | --- |
| NC(=O)CC[C@H](NC(=O)[C@@H]1CC[C@@H]2CCN(C(=O)CCCCCC#Cc3cccc4c3CN(C3CCC(=O)NC3=O)C4=O)C[C@H](NC(=O)c3cc4cc(C(F)(F)P(=O)(O)O)ccc4[nH]3)C(=O)N21)C(=O)NC(c1ccccc1)c1ccccc1 (stereo partly drawn) | 48476 | inactive | inactive | Active | inactive | Metabolite detected |  |  |  |  |  |  |  |
| NC(=O)CC[C@H](NC(=O)[C@@H]1CC[C@@H]2CCN(C(=O)CCCCCC#Cc3cccc4c3CN(C3CCC(=O)NC3=O)C4=O)C[C@H](NC(=O)c3cc4cc(C(=O)P(=O)(O)O)ccc4[nH]3)C(=O)N21)C(=O)NC(c1ccccc1)c1ccccc1 (stereo partly drawn) |  |  |  |  |  |  | 87 | > 0.01 | Active | 0.028 | 100 | Non-Toxic | inactive |
